Assay outcomes (PubChem BioAssay)
An excerpt weighted towards active compounds, which were near 12% of everything screened.
ABCG2 block = inhibitors of human ABCG2 transporter, ABCB1 counter-screen. Q9UNQ0. IgMXP3 cells, JC-1 efflux, flow cytometry. inhibition, % at 6.6 µM. actives 0.1% (n = 190,000). AID 1325;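 active means inhibition above 80%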;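 further: 0% = DMSO and 100% = nicardipine control wells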
Target sequence (Q9UNQ0 whole entry, looked up): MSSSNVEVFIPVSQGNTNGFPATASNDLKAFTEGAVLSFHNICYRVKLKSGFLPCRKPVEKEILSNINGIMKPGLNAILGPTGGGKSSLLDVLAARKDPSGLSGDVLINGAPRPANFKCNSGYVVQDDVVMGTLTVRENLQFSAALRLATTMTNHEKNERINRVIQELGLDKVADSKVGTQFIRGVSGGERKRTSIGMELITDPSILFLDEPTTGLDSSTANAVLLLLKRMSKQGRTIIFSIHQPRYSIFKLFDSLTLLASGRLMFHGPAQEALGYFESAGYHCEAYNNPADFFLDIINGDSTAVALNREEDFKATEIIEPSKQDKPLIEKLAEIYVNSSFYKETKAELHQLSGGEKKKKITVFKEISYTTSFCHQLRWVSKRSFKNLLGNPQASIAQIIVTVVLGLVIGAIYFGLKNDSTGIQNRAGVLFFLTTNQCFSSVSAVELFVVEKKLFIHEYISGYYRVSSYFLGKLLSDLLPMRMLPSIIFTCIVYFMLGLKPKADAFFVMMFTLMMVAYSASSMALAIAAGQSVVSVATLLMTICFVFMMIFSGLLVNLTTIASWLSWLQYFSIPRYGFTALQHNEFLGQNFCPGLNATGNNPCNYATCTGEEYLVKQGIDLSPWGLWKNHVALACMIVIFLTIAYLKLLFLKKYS
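Measure – % inhibition of efflux relative to nicardipine and DMSO · Test system – ABCG2 IgMXP3 and barcoded ABCB1 CCRF-Adr cell mix · Control set – nicardipine as high control, DMSO as low control · Compound – one concentration, 6.6 µM final · Signal – flow cytometry of retained JC-1 fluorescence · Timing – 10 min exposure at 25 °C with rotation, no wash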
ABCB1 block = inhibitors of human ABCB1 transporter, ABCG2 counter-screen. AID 1326. inhibition, % at 6.6 µM. CCRF-Adr cells, JC-1 efflux, flow cytometry. actives 0.067% (n = 190,000). P08183; in the data active means inhibition above about 40%;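 further: 0% = vehicle and 100% = reference inhibitor; higher value means more JC-1 retained so stronger ABCB1 efflux block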
RAM inhibit = inhibitors of the yeast RAM network | S. cerevisiae dse1pr::URA3 reporter, 5-FOA growth OD615, 2 d; analog-sensitive cbk1-as2 kinase mutant strain | actives 1.8% (n = 190,000) | inhibition, % at 50 µM;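 active means inhibition above a set limit, 3 SD over mean compound inhibition, cut at about 8.4% in these data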;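 further: 0% = DMSO-only wells with no growth and 100% = 10 µM 1-NA-PP1 full growth; inhibition rescues growth on 5-FOA so higher OD means more RAM inhibition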
WT yeast gro inh = growth inhibition of WT yeast, mitochondrial fusion screen. mitochondrial fusion phenotypic screen, WT strain. inhibition, % at 10 µM. actives 2.1% (n = 190,000). AID 1362; in the data active means inhibition above about 58%; tested in S. cerevisiae
L major viab = inhibitors of Leishmania major promastigote growth; actives 9% (n = 200,000); Leishmania major promastigotes, resazurin fluorescence viability; inhibition, % at 10 µM; in the data active means inhibition above about 50%;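 further: promastigotes grown with compound for 44 hours at 28 °C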
* marks the source's active call; other numbers are inactive results; / = not tested or not shown.

SMILES | ABCG2 block | ABCB1 block | RAM inhibit | WT yeast gro inh | L major viab
CCSc1ccccc1C(=O)N=C1NC(=O)CC2C(=O)NCCN12 (stereo not drawn) | 5.3 | 0.0 | 1.5 | -11.5 | -6.8
COc1ccc(C(=O)NNC(=O)c2cccc(F)c2)cc1 | -0.9 | 0.3 | -1.0 | -17.2 | -7.6
CCCn1c(NCc2ccc3c(c2)OCO3)nc2ccccc21 | 11.2 | 2.6 | 1.8 | 13.6 | 82.1*
CCOc1ccc(Br)cc1-c1noc(-c2cccs2)n1 | 7.1 | 0.7 | 8.8* | 4.0 | 0.0
CCOC(=O)c1c(C)c(C(=O)N2CCN(c3ccc(F)cc3)CC2)c(C)n1C | 0.2 | 0.7 | -0.6 | 26.8 | 8.9
O=C1CC(N2C(=O)/C(=C/C=C/c3ccccc3)SC2=S)C(=O)N1c1ccccc1 (stereo not drawn) | -11.3 | -1.4 | 5.9 | -10.2 | 56.2*
CCN(C(C)=O)c1ccc(Oc2nc(OC)cc(OC)n2)cc1 | 2.0 | 0.7 | 0.8 | -18.8 | -7.9
O=C(CN1CCOc2ccccc21)NC1CCCCCCC1 | / | / | / | 12.9 | 11.8
CCOc1cc(/C=C/C(=O)c2ccc(C)cc2)ccc1OCC(=O)N(C)C | -0.7 | 0.6 | 0.8 | -24.7 | 100.0*
COC(=O)c1sccc1Oc1c(Cl)cccc1[N+](=O)[O-] | 2.6 | 1.2 | 0.0 | -9.5 | 9.3
Cc1ccc(C)c(NC(=O)CSc2nc3ccc(N4C(=O)c5ccccc5C4=O)cc3s2)c1 | -4.0 | -0.3 | 3.0 | 8.0 | 98.6*
S=C(Nc1ccccc1)Nc1nc2ccccc2n1CCOc1ccccc1 | 7.9 | 1.0 | 3.7 | -17.5 | 51.2*
O=C(NNC1CC(=O)N(c2ccccc2)C1=O)c1ccc(COc2ccccc2Cl)o1 (stereo not drawn) | -5.6 | 0.3 | 0.7 | 12.1 | -7.2
N#Cc1ccccc1NC(=O)CNc1ccccc1N1CCCCC1 | 0.3 | -0.1 | -0.2 | 36.2 | 71.3*
Cc1ccc(N(CC(=O)NN=C2CCN(C)CC2)S(=O)(=O)c2ccccc2)c(C)c1 | -3.3 | -0.2 | 1.4 | -4.3 | 59.6*
CCCCN(CCCC)CC(O)COc1ccccc1C(=O)Nc1ccccc1 (stereo not drawn) | 3.5 | 7.2 | 1.4 | -10.4 | 90.8*
COc1ccc(/C=C/C(=O)c2c(O)ccc3c(C)cc(=O)oc23)cc1 | 47.5 | -0.4 | 3.8 | -2.2 | 87.9*
Fc1ccc(C2c3cccn3CCN2C(=S)Nc2cccc(Br)c2)cc1 (stereo not drawn) | -0.2 | -0.2 | 2.6 | 86.3* | 41.0
COc1ccc(C(N)=O)cc1NC(=O)c1cccc(F)c1 | 0.0 | 0.1 | 1.2 | 64.7* | 1.7
COc1cc(CO)cc(Br)c1OCC(=O)Nc1cccc2ccccc12 | 9.5 | 1.3 | 3.4 | 0.9 | 1.2
O=C(Nc1ccccc1)Nc1ccc(Cl)c(S(=O)(=O)N2CCOCC2)c1 | 1.4 | -0.2 | 1.2 | 8.2 | 18.1
CC(C)CC(/C(O)=C(\C#N)c1nc2ccccc2[nH]1)N1C(=O)c2ccccc2C1=O (stereo not drawn) | 0.9 | 0.8 | 2.1 | 8.9 | 64.7*
Cc1cc(Br)c(Cl)cc1NC(=O)CN1C(=O)C2C3CC(c4ccccc4)C(C3)C2C1=O (stereo not drawn) | 3.1 | 0.1 | 4.4 | 69.6* | 84.0*
O=C(Nc1ncc(Cc2cccc(Cl)c2)s1)c1cccs1 | -1.9 | -0.2 | 6.5 | 80.6* | 84.1*
Nc1cc(=O)[nH]c(SCC(=O)Nc2ccccc2Sc2ccccc2)n1 | -2.3 | -0.6 | 1.3 | -2.9 | -1.9
SMILES | ABCG2 block | ABCB1 block | RAM inhibit | WT yeast gro inh | L major viab
CCCN(CCC)CCCNC(=O)CS(=O)Cc1nc(-c2ccc(OC)c(OC)c2)oc1C (stereo not drawn) | -0.4 | -0.1 | 1.1 | 71.0* | 7.5
Cc1cccc2sc(NC(=O)C3c4ccccc4Oc4ccccc43)nc12 | 1.7 | 0.0 | 3.5 | 0.8 | 80.6*
O=C(c1ccccc1)c1cccc(NC(=O)c2ccco2)c1 | 10.0 | 1.9 | -0.5 | 8.1 | 96.9*
CC1CCN(C(=O)C2CCN(CCCc3ccccc3)CC2)CC1 | 1.0 | 0.6 | 0.9 | 8.2 | 53.0*
CC(C)=CCCC(C)CN1CCC(O)CC1 (stereo not drawn) | 6.2 | 0.7 | 1.5 | 16.9 | 13.0
Cc1cc(S(=O)(=O)Nc2cccnc2)c(C)s1 | 6.5 | 0.9 | 0.8 | -16.8 | -4.0
O=C(CN1CCN(c2ccccc2F)CC1)Nc1ccc2c(c1)CCC2 | 5.6 | / | 0.8 | 2.8 | 63.9*
COCCNc1nnc(SC(C)C(=O)Nc2ccc(-c3nc4ccc(C)cc4s3)cc2)s1 (stereo not drawn) | -7.9 | -0.8 | 1.1 | 11.8 | 7.1
Cc1ccc(C)c(NC(=S)N2CCN(CCO)CC2)c1 | 39.2 | 1.1 | 0.8 | -8.5 | 46.4
COc1ccc(-c2cc3nc(C)c(CCC(=O)NCc4ccc(F)cc4)c(C)n3n2)c(OC)c1 | 4.7 | 2.6 | 1.2 | 33.6 | 92.8*
CC1CCN(Cc2ccc(-c3nnn(CC(=O)Nc4ccccc4Cl)n3)cc2)CC1 | 0.3 | 0.2 | 0.1 | -3.8 | 64.3*
CCN1CCN(CCCOc2ccc(-c3ccccc3)cc2)CC1 | 2.6 | 0.6 | -0.2 | 21.6 | 98.5*
Cc1cc(C)cc(C(=O)NCC(=O)OC(C)C(=O)N(C)c2ccccc2)c1 (stereo not drawn) | 2.3 | 1.3 | 0.1 | -7.0 | 2.0
Nc1c(Nc2ccccc2)c2ccccc2oc1=O | 3.8 | 0.5 | 9.8* | -4.1 | -8.4
O=C(CCCN1C(=O)/C(=C\c2cccs2)SC1=S)Nc1cccnc1 | -2.7 | -0.4 | 0.7 | -1.9 | 41.0
Cc1cccc(OCCSc2nc3ncnc(N)c3[nH]2)c1 | 5.9 | -0.4 | 0.4 | 3.3 | 10.6
N[C@@H](CO)c1nnc([C@H](Cc2ccc(O)cc2)NC(=O)C2CCNCC2)o1 | 0.3 | 0.2 | 1.0 | -10.3 | -7.2
CC(NC(=O)CSc1nc(=O)cc(N)n1CCc1ccccc1)c1ccccc1 (stereo not drawn) | -2.6 | -0.1 | 1.2 | 59.3* | -6.6
O=C(Cc1cccs1)NCCSc1c(-c2ccc(Cl)cc2)[nH]c2ccccc12 | 1.1 | 0.0 | 8.9* | 41.9 | 29.1
C=CCSC1=N/C(=C\c2cc(OCC)c(OC(C)=O)c([N+](=O)[O-])c2)C(=O)S1 | -0.7 | -0.5 | 2.8 | 34.7 | -1.1
CCC(=O)Nc1sc(Cc2ccccc2)c(C)c1C(N)=O | 20.7 | 1.5 | 0.4 | 74.3* | -2.1
CC1CCCC(N2C(=O)NC(NC(=O)c3ccco3)(C(F)(F)F)C2=O)C1C (stereo not drawn) | 0.0 | -0.1 | 4.2 | -4.3 | 56.0*
CC(=O)Nc1ccc(C2=NN(C)C(=NCc3ccccc3)SC2)cc1 | 0.7 | 0.1 | 3.0 | -2.4 | 66.7*
S=C(NCCC(c1ccccc1)c1ccccc1)Nc1ccc(Cl)cc1 | 1.7 | 0.5 | 4.8 | -11.1 | 16.4
OC(COCc1cccs1)CN1CCN(c2cccc(Cl)c2)CC1 (stereo not drawn) | 4.3 | 1.5 | 0.5 | -17.9 | 98.6*
CC1=NN(c2ccccc2)C(=O)/C1=C/C=C/c1ccc(N(C)C)cc1 | -0.4 | -0.5 | 4.2 | 54.4 | 67.7*
